A selection: hits, their analogues and other compounds. The true share with any hit is near 1.7%.
Rpn11 block – Rpn11 (PSMD14) deubiquitinase inhibitors, primary screen, biochemical, fluorescence polarization, uHTS; 26S proteasome non-ATPase regulatory subunit 14 (Homo sapiens), O00487; human 26S proteasome, Ub4-pepOG fluorescence polarization; 20S core pre-blocked with epoxomicin; inhibition, % at 20 µM; 0.59% of 360,000 active;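 active = inhibition at 20 µM, scaled to each plate's controls, above about 33%, limit read from the data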
CSN inh – inhibitors of CSN-mediated cullin deneddylation, primary screen, biochemical, fluorescence polarization, uHTS | 0.38% of 360,000 active | inhibition, % at 12.5 µM | Purified CSN, SCF-Nedd8-OG deneddylation;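 active = pattern-corrected inhibition above about 35%, with an unprinted fluorescence ratio check between 0.5 and 1.5, limit read from the data, passing the limit was not always enough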;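 note: 0% = enzyme with substrate and 100% = substrate without enzyme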
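Schedule: reaction 90 min, room temperature / Assay system: HEK293T-derived human Csn5 enzyme / Input: Csn5 at 0.24 nM final / Measure: inhibition of Csn5 cleavage, % / Control set: substrate-only high control, full reaction low control / Technique: fluorescence polarization of the substrate / Buffer or medium: Tris/NaCl/DTT buffer, pH 7.5 / Reagent: SCFSkp2-Nedd8OG substrate at 10 nM final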
IDE act – human IDE activators in live cells, primary screen, fluorescence polarization, HEK cells, FAbeta-B substrate. Insulin-degrading enzyme (Homo sapiens), P14735. FAbeta-B cleavage; 0% vehicle, 100% cell-free pure enzyme wells. activation, % at 5.96 µM. 0.073% of 340,000 active;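 active = activation above the mean of all tested compounds plus 3 SD, set per screening campaign, cut at about 17% in these data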
TPT1 inhibitor – Candida albicans TPT1 enzyme inhibitors, primary screen, biochemical, fluorescence polarization. 0.81% of 300,000 active. inhibition, % at 5 µM. AID 1962, 2009. tRNA 2'-phosphotransferase TPT1 (Candida albicans SC5314). recombinant caTPT1, FP RNA substrate dephosphorylation;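 active = inhibition above the mean of all tested compounds plus 3 SD, set per screening campaign, cut at about 24% in these data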;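 note: plate controls were DMSO alone for no effect and ferristatin control at 100 nM for full effect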
IDE inh – human IDE inhibitors in live cells, primary screen, fluorescence polarization, HEK cells, FAbetaB substrate. FAbetaB cleavage. 0.41% of 320,000 active. Insulin-degrading enzyme (Homo sapiens), P14735. inhibition, % at 5.59 µM;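 active = percent inhibition above the average of all tested compounds plus 3 SD, set per screening campaign, cut at about 16% in these data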;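 note: IDE supplied by intact live HEK cells; FP after avidin binding of uncleaved biotin substrate so inhibition keeps polarization high; 0% = DMSO wells and 100% = 60 µM reference IDE inhibitor Ii1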
HNF4A DNA FP – change in binding of human HNF4A to DNA, primary screen, biochemical, fluorescence polarization, FITC-DNA; Hepatocyte nuclear factor 4-alpha (Homo sapiens), P41235; 1 h; activity change, % at 10 µM; 0.3% of 360,000 active; AID 1224865, 2016; in the data active = activity change above about 30%, passing the limit was not always enough
TPT1 inh confirm – Candida albicans TPT1 inhibitors, confirmation, biochemical, fluorescence polarization, triplicate | 74% of 2,400 active | inhibition, % at 5 µM | recombinant caTPT1, RNase T1 coupled | shares compounds with TPT1 inhibitor;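 active = inhibition above the primary screen limit, the mean inhibition of all tested compounds plus 3 SD, cut at about 25% in these data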
RNase T1 counter – RNase T1 inhibitors, counter-screen for TPT1 inhibitor project, biochemical, fluorescence polarization. RNase T1 cleavage, 1536-well. inhibition, % at 5 µM. shares compounds with TPT1 inhibitor. 83% of 2,400 active. AID 2153, 2009;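 active = inhibition above the solvent-only control well mean plus 3 SD, limit set per screening run, cut at about 23% in these data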;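 note: plate controls were DMSO wells with enzyme for no effect and wells without RNase T1 for full effect; inhibitors block cleavage so intact labeled substrate keeps polarization high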
* = called active by the depositor; / = no result shown.

SMILES	Rpn11 block	CSN inh	IDE act	TPT1 inhibitor	IDE inh	HNF4A DNA FP	TPT1 inh confirm	RNase T1 counter
CC(C)[C@@H]1Cc2[nH]c(=O)[nH]c(=O)c2[C@H](c2ccc(F)cc2)O1	/	-7	/	/	/	5	/	/
COc1cc(S(=O)(=O)Nc2ccccc2)ccc1N=Cc1c(C)[nH]n(-c2ccc(C)cc2)c1=O	/	/	/	-2	-11	/	/	/
O=C(Nc1ccccc1)c1cc2ccccc2o1	-8	-5	5	2	0	0	/	/
Cc1[nH]n(-c2ccc(Cl)cc2)c(=O)c1C=NC12CN3CN(CN(C3)C1)C2	2	2	4	1	-1	3	/	/
CN1C(=O)C(N=Nc2ccccc2C(=O)O)N(C)C1=S (stereo not given)	21	8	-42	41*	21*	14	41*	61*
CCN1C(=O)[C@H]2[C@@H](c3ccc(C(F)(F)F)cc3)N[C@]3(CCCN(CC4CCCCC4)C3=O)[C@H]2C1=O	-11	-3	/	/	/	-2	/	/
O=C(N/N=C/c1cc(Br)cc(Br)c1O)c1cccc(S(=O)(=O)N2CCOCC2)c1	/	97	11	48*	1	85	55*	54*
Cc1cc(/C=C2\SC(=S)NC2=O)c(C)n1C1CC1	/	31	1	74*	16	56*	107*	117*
C=CCNC(=O)/C(C#N)=C\c1cc(Cl)c(O)c(OCC)c1	20	0	-12	25*	9	4	34*	42*
O=C(O)c1cc(O)c2c(c1)[C@@H]([C@H]1c3cc(C(=O)O)cc(O)c3C(=O)c3c(O[C@@H]4O[C@H](CO)[C@@H](O)[C@H](O)[C@H]4O)cccc31)c1cccc(OC3O[C@H](CO)[C@@H](O)[C@H](O)[C@H]3O)c1C2=O (stereo not given in full)	34	45	3	77*	-1	-87	84*	6
C[C@@H]1CN([C@H](C)CO)C(=O)CCCn2cc(nn2)CO[C@H]1CN(C)C(=O)Nc1ccccc1C(F)(F)F	-3	4	/	/	/	2	/	/
O=C1c2c(-c3ccc(Br)cc3)noc2CCN1Cc1cn(-c2ccccc2)nn1	/	2	/	/	/	3	/	/
Cc1ccc(C(=O)Nc2nc3c(s2)CCCC3)o1	1	-3	1	-3	-7	1	/	/
Cc1cc(=O)oc(C)c1C(=O)Nc1ccc2ncccc2c1	-42	-1	-9	25*	1	-42	35*	45*
CNC(=O)NC(=O)C(C)OC(=O)c1c2c(nc3ccccc13)/C(=C/c1cccs1)CC2 (stereo not given)	/	14	-4	27*	1	24	30*	42*
CCNc1ccc(Br)cc(C(=O)/C=C/c2ccc(Cl)cc2Cl)c1=O	24	28	-6	69*	-4	15	85*	92*
CN=c1scc(-c2ccccc2F)n1/N=C/c1ccc[nH]1	28	9	5	50*	6	15	27*	36*
N#Cc1cc(Sc2ccccn2)c([N+](=O)[O-])cc1C#N	57*	23	-16	38*	15	23	36*	45*
COC1=CC(=O)OC(c2ccco2)C1 (stereo not given)	1	-6	1	/	/	0	/	/
O=C(C[n+]1ccc2ccccc2c1)c1cccc2ccccc12	3	4	5	-2	4	-4	/	/
CN(C)S(=O)(=O)c1ccc(NC(=O)CN2CCCc3ccccc32)cc1	/	10	2	51*	0	20	42*	54*
COc1cccc(/C=N/NC(=O)c2oc3nc(-c4ccccc4)cc(-c4ccco4)c3c2N)c1	/	5	7	82*	10	39*	86*	97*

Assay outcomes: PubChem, several laboratories
